Results gathered from unrelated publications.
Lines come from different studies, so protocols differ.
Target: Homeodomain-interacting protein kinase 2 (HIPK2, Homo sapiens, UniProt Q9H2X6)

With `CCOc1cc(-c2nncn2C)ccc1Nc1ncc2cc(C)nc(NCC(C)(C)C)c2n1` the inhibition was under 15% (enzyme activity, inhibitor, FRET; 1 µM).
For `O=C(O)c1ccc2c(c1)nc(NCCc1cccc(Cl)c1)c1ncncc12`, the remaining activity was 36% (enzyme activity, inhibitor, radiometric; 1 µM).
The inhibition of `COc1cc2ncnc(Nc3ccc(Oc4ccccc4)c(C)c3C)c2cc1OC` is reported as 1% (enzyme activity, inhibitor; 1 µM).
`COc1cccc(CNC(=O)c2nc3scc(COCc4ccc(C(=O)O)cc4)c3c(=O)[nH]2)c1` has a remaining binding of 72.9% (cell-free assay, competition with immobilised ligand; 1 µM).
With `O=C(O)c1ccc2c(c1)nc(Nc1ccc3ccccc3c1)c1ccncc12` the remaining activity was 4% (enzyme activity, inhibitor, radiometric; 1 µM).
For `CCCS(=O)(=O)Nc1ccc(F)c(C(=O)c2c[nH]c3ncc(-c4ccc(Cl)cc4)cc23)c1F`, the inhibition was under 10% (enzyme activity, inhibitor; 1 µM).
The remaining signal of `Cc1ccc(NC(=O)c2ccc(CN3CCN(C)CC3)cc2)cc1Nc1nc(-c2cccnc2)cs1` is reported as 90.8% (cell-free assay; 0.5 µM).
`COc1cccc(Nc2nc3cc(C(=O)O)ccc3c3cnccc23)c1` has a remaining activity of 2% (enzyme activity, inhibitor, radiometric; 1 µM).
`CC(=O)N1CCC(c2ccc(C(=O)NC3=NCCN3)cc2C(F)(F)F)CC1` has a remaining binding of 100% (cell-free assay, competition with immobilised ligand; 1 µM).
`Cc1ccc(Nc2nccc(N(C)c3ccc4c(C)n(C)nc4c3)n2)cc1S(N)(=O)=O` has an inhibition of 7% (enzyme activity, inhibitor; 0.3 µM).
The inhibition of `COc1cc2nccc(Oc3ccc(NC(=O)c4c5n(n(-c6ccc(F)cc6)c4=O)CCCC5)cc3)c2cc1OC` is reported as 10% (enzyme activity, inhibitor; 0.1 µM).
With `O=C(O)c1ccc2c(c1)nc(Nc1cccc(F)c1)c1ccncc12` the remaining activity was -1% (enzyme activity, inhibitor, radiometric; 1 µM).
`Clc1ccc(Nc2nnc(Cc3ccncc3)c3ccccc23)cc1` has a remaining signal of 101% (cell-free assay; 0.5 µM).
With `CCN(CC)CCNC(=O)c1c(C)[nH]c(/C=C2\C(=O)Nc3ccc(F)cc32)c1C` the inhibition was 89% (enzyme activity, inhibitor; 10 µM).
With `N#Cc1cccc(Nc2nc3cc(C(=O)O)ccc3c3cnccc23)c1` the remaining activity was -1% (enzyme activity, inhibitor, radiometric; 1 µM).
For `O=C1NC(c2ccccn2)Sc2ccccc21` (stereo not drawn), the remaining binding was 80% (cell-free assay, competition with immobilised ligand; 1 µM).
For `COc1cc(-c2cc(-c3ccc(N4CCNCC4)cc3)cnc2C)cc(OC)c1OC`, the inhibition was 2% (enzyme activity, inhibitor; 1 µM).
The remaining binding of `Cc1nc(N2CC[C@@H](O)C2)ncc1-c1cc(C(F)(F)F)cc2[nH]ncc12` is reported as 74% (binding, competition with immobilised ligand; 1 µM).
`O=C1Nc2ccc(Cl)cc2C1=Cc1cc(Cl)c(O)c(Cl)c1` has a remaining signal of 122% (cell-free assay; 0.5 µM).
The remaining binding of `O=C(Nc1ccc(Oc2ccc(F)cc2)cc1)N1CCc2ncccc2[C@H]1c1ccc(F)cc1` is reported as 79% (cell-free assay, competition with immobilised ligand; 1 µM).
`O=C(O)c1ccc2c(c1)nc(Nc1ccc3ccccc3c1)c1ncncc12` has a remaining activity of -3% (enzyme activity, inhibitor, radiometric; 1 µM).
`Cc1c(NC(=O)c2cc(C(N)=O)nc3cc(F)ccc23)c(C(F)(F)F)nn1Cc1ccc(C#N)cc1` has a remaining binding of 83% (cell-free assay, competition with immobilised ligand; 1 µM).
`N#Cc1cccc(Nc2nc3cc(C(=O)O)ccc3c3cncnc23)c1` gave a remaining activity of 3% (enzyme activity, inhibitor, radiometric; 1 µM).
For `CNC(=O)Nc1ccc2c(c1)[C@@]1(CC2)OC(=O)N(CC(=O)N(Cc2ccc(F)cc2)[C@@H](C)C(F)(F)F)C1=O`, the remaining binding was 78% (cell-free assay, competition with immobilised ligand; 1 µM).
For `Cc1cc(NC(=O)c2cccc3cc(-c4cccc5[nH]nc(N)c45)ccc23)ccc1F`, the activity vs control was 103% (enzyme activity, inhibitor; 0.1 µM).
`O=C(O)c1ccc2c(c1)nc(NCc1ccccc1)c1ccncc12` gave a remaining activity of 51% (enzyme activity, inhibitor, radiometric; 1 µM).
For `COc1cc(-c2cn(C3CCc4c(F)cccc4N(CC(F)(F)F)C3=O)nn2)ccc1-n1cnc(C)c1` (stereo not drawn), the remaining binding was 100% (cell-free assay, competition with immobilised ligand; 1 µM).
